Data on 5 compounds can be found in ChEMBL document CHEMBL1131468, “Rigid phencyclidine analogues. Binding to the phencyclidine and sigma 1 receptors” (J Med Chem, 1998).

The target in experiment [1] is Sigma non-opioid intracellular receptor 1 (Rattus norvegicus, UniProt Q9R0C9). The experiment can be described thus: Inhibition of [3H]NANM binding to sigma receptor obtained from tissue homogenate preparation of fresh whole rat brain minus cerebellum. The class given is tissue-based. In outline:
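Radioligand displacement in homogenate of fresh whole rat brain minus cerebellum. The PCP site was labelled with [3H]TCP and the sigma site with [3H]NANM. IC50 values were read from inhibition curves and converted to Ki with the Cheng-Prusoff equation. Experiments were run in triplicate and reported as mean ± standard deviation of three experiments.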

A short description of experiment [2]: Inhibition of [3H]-TCP binding to PCP receptor obtained from tissue homogenate preparation of fresh whole rat brain minus cerebellum.

Sequence of Sigma non-opioid intracellular receptor 1 (Q9R0C9 whole entry): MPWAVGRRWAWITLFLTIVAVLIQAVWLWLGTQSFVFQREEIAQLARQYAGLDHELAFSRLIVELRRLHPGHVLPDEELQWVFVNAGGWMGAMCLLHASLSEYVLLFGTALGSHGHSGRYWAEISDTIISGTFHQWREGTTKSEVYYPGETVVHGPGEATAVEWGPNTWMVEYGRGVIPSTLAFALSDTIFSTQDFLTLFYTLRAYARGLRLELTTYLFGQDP

The term IC50 denotes the concentration that inhibits the measured activity by half. In experiment [1], `c1ccc2c(c1)C1CCC2(N2CCCCC2)CC1` yielded an IC50 of 0.319 µM.

In turn, `c1ccc2c(c1)C1CCC2(N2CCCCC2)C1` (stereo not given) displayed an IC50 in experiment [1] of 0.365 µM.

Turning to `O=C(OCCN1CCOCC1)C1(c2ccccc2)CCCCC1`, the IC50 in experiment [1] was determined as 0.044 µM.

`c1ccc2c(c1)C1CCCCC21N1CCCCC1` (stereo not given) had an IC50 in experiment [1] of 0.33 µM.

As to `c1ccc(C2(N3CCCCC3)CCCCC2)cc1` [PHENCYCLIDINE], the IC50 in experiment [2] came to 0.091 µM.
